The results in this text go back to paper PMC7401491 (Investigative Ophthalmology & Visual Science, 2020).

First the molecules themselves.
B1: recombinant human S100 calcium binding protein S100A8 (untagged) (natural protein, UniProt P05109 1-93, looked up)
chain: MLTELEKALNSIIDVYHKYSLIKGNFHAVYRDDLKKLLETECPQYIRKKGADVWFKELDINTDGAVNFQEFLILVIKMGVAAHKKSHEESHKE
B2: cationic antimicrobial protein of 37 kDa (CAP37) (natural protein, human, UniProt P20160 27-248, looked up)
chain: IVGGRKARPRQFPFLASIQNQGRHFCGGALIHARFVMTAASCFQSQNPGVSTVVLGAYDLRRRERQSRQTFSISSMSENGYDPQQNLNDLMLLQLDREANLTSSVTILPLPLQNATVEAGTRCQVAGWGSQRSGGRLSRFPRFVNVTVTPEDQCRPNNVCTGVLTRRGGICNGDGGTPLVCEGLAHGVASFSLGPCGRGPDFFTRVALFRDWIDGVLNNPGP

Like-named read-outs stand apart in the source and are kept apart here. Ends that are not written are not given here.

Assay [1] has as its target TLR4/MD-2 complex (Homo sapiens, UniProt O00206+Q9Y6Y9). In words: ELISA binding of His-tagged TLR4/MD-2 complex to coated proteins/peptides. Conditions: for Binding of TLR4/MD-2 to coated protein/peptide (in words): ELISA, TLR4/MD-2 at 10 nM, compared with BSA. The procedure, abridged:
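ELISA against coated protein or peptide at 5 µg/ml (PBS pH 7.4; 2 h RT, then 4°C overnight), blocked with 3% BSA/PBST. Recombinant human TLR4/MD-2 complex, both chains His-tagged, 0–100 nM in PBST/0.1% BSA, 70 min at 37°C. Probed with anti-His mAb 1.0 µg/ml, then peroxidase secondary; OD 492 nm. 0-nM values subtracted; Kd derived; compared with BSA. Mean ± SEM, three independent experiments.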
A general note: In an ELISA, binding on a coated surface is turned into a signal by an enzyme label.

Assay [2] deals with T1, CAP37-derived peptide 120-146 WH (human).
T1 sequence (P20160 146-172 with Q131W R132H, looked up): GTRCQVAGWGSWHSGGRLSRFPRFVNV
In words: ELISA.

In assay [3] the target is CAP37-derived peptide 120-146 WH 5RMP (human). In words: ELISA.
Assay [4] deals with T2, CAP37-derived peptide 20-44 (human).
T2 sequence (P20160 46-70, looked up): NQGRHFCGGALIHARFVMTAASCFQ
As to the kind of experiment: ELISA.

In assay [5] the target is CAP37-derived peptide 20-44 5RMP (human). In words: ELISA.
Assay [6] concerns the target T3, recombinant human TLR4/myeloid differentiation factor 2 (MD-2) complex (human, UniProt O00206 24-631; Q9Y6Y9 19-160). In words: ELISA.
Assay [7] concerns the target TLR4 (Homo sapiens, UniProt O00206). In words: HEK-Blue hTLR4 stimulation assay. Conditions: HEK-hTLR4 cells. It is filed as cell-based. The procedure, abridged: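 HEK-Blue hTLR4 cells (human TLR4, MD-2, CD14, NF-κB/AP-1-driven SEAP), passages 3–15, detached with warm PBS and suspended serum-free at 1.4 × 10^5 cells/ml. Test compound in nuclease-free water at final 10 nM–100 µM; 24 h, 37°C, 5% CO2. SEAP read with Quanti-Blue, 3 h, OD 630 nm, normalised to BCA protein. Untreated background subtracted; expressed as % of 50-nM S100A9. Three experiments in triplicate.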

The test system of assay [8] is TLR4 activation by S100A9. As to the kind of experiment: HEK-Blue hTLR4 assay, effect on activation of TLR4 by 10-nM S100A9. It is filed as cell-based, human.
For assay [9], the system named is S100A8. In words: ELISA binding of CAP37 to S100A8. The settings on record: data not shown. The arrangement: species or system human.
The target in assay [10] is T3, recombinant human TLR4/myeloid …. In words: ELISA. The source holds these as a separate data set.
Assay [11] deals with T1, CAP37-derived peptide 120-146 WH (human). As to the kind of experiment: ELISA. This is another data set of the same source.
In assay [12] the target is CAP37-derived peptide 120-146 WH 5RMP (human). As to the kind of experiment: ELISA. This is another data set of the same source.
For assay [13], the target named is T2, CAP37-derived peptide 20-44 (human). As to the kind of experiment: ELISA. This is another data set of the same source.
Assay [14] concerns the target CAP37-derived peptide 20-44 5RMP (human). In words: ELISA. The source holds these as a separate data set.
The target in assay [15] is B1. In words: ELISA.
In assay [16] the target is B2. In words: ELISA.

Sequence of TLR4/MD-2 complex (O00206 24-631 limits assumed): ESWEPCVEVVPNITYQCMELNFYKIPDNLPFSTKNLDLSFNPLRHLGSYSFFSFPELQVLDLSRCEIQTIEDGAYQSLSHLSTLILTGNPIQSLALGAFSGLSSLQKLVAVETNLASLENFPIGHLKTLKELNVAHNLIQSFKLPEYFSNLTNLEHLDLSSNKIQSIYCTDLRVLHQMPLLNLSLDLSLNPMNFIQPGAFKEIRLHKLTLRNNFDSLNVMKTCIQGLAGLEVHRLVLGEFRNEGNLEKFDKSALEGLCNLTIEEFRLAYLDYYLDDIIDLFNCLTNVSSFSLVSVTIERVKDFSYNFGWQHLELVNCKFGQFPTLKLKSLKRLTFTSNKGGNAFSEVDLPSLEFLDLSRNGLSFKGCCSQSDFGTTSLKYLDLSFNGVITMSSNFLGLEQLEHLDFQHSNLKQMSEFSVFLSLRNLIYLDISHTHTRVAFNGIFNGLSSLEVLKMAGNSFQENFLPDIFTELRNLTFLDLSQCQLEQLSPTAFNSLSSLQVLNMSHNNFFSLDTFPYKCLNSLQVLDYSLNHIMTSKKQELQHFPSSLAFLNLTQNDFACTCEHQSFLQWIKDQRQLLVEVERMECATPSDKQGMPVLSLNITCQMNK
Sequence of TLR4/MD-2 complex (Q9Y6Y9 17-160 partner limits assumed): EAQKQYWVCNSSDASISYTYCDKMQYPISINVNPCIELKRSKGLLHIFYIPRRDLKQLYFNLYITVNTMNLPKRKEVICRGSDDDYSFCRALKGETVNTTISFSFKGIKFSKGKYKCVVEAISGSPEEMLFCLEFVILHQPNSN
Sequence of TLR4 (O00206 24-839): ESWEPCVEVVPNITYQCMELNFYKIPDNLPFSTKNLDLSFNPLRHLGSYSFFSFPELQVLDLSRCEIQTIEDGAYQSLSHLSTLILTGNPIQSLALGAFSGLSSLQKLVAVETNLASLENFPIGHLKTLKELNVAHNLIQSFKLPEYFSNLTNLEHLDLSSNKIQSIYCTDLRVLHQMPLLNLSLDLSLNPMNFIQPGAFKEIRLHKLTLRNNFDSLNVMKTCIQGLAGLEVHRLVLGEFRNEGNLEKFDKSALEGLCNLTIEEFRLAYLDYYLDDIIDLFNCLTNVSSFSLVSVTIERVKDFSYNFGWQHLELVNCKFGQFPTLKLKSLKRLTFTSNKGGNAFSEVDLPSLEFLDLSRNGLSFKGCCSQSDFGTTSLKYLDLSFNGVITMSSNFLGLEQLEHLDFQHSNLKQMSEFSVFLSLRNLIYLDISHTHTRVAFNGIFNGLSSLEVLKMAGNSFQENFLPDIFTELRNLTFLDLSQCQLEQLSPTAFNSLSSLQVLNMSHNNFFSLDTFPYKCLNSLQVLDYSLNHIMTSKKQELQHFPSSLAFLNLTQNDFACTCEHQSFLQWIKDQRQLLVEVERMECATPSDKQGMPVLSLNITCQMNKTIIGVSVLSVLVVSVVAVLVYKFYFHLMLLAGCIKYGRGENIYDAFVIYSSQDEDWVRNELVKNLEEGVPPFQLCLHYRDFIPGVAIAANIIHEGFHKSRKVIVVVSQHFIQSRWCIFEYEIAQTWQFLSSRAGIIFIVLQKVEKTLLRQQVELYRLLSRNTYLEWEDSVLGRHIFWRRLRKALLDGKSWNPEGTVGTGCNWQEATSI
Sequence of TLR4 (Q9Y6Y9 17-160 partner limits assumed): as the sequence (Q9Y6Y9 17-160 partner limits assumed) above
T3 sequence (O00206 24-631, chain 1 of 2): as the sequence (O00206 24-631 limits assumed) above
T3 sequence (Q9Y6Y9 19-160, chain 2 of 2): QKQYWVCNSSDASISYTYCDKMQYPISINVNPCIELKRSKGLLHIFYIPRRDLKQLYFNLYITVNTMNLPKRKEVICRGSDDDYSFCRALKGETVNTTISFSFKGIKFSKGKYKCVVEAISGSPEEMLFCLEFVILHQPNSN

Consider “NE: neutrophil elastase purified from human neutrophils”, for which, in assay [1], the “Binding of TLR4/MD-2 to coated protein/peptide (in words)” value is recorded as “did not significantly interact”.
The Kd is the concentration at which binding is half-saturated. As to “recombinant human TLR4/myeloid differentiation factor 2 (MD-2) complex (from UniProt O00206 24-631; Q9Y6Y9 19-160)”, the Kd in assay [2] was 229 nM; in assay [3], 18.9 nM; in assay [4], 90.6 nM; in assay [5], 270 nM.
Regarding “CG: cathepsin G purified from human neutrophils”, in assay [1], the “Binding of TLR4/MD-2 to coated protein/peptide (in words)” value was “did not significantly interact”.
Same read-out and setting: with LDREANLTSSVTILPLPLQNATVEAGTR [95-122] the entry was “only minimal interaction”.
For B1, the binding result in [6] is “binds”.
Regarding B2, the “Binding of TLR4/MD-2 to coated protein/peptide (in words)” value in assay [1] was “low, but specific, interaction”. Moreover, the “Fold lower affinity for TLR4 than for S100A9” value in assay [1] (Kd 98 nM versus Kd 9.2 nM) is recorded as around 10 fold. Moreover, in [7], the “Fold higher concentration at which TLR4 activation begins, versus S100A9” value was “approximately 100 fold”. Besides, in [7] (24 h, SEAP), the “Concentration at which activation of TLR4 begins” value amounted to 100 nM. Besides, the “Decrease of TLR4 activation by S100A9” value was around 20% in assay [8] (CAP37 0.01 nM preincubated 1 hour with 10-nM S100A9, from 50% to 30%); 10% in assay [8] (CAP37 10 nM preincubated 1 hour with 10-nM S100A9); “no decrease” in assay [8] (CAP37 1 µM preincubated 1 hour with 10-nM S100A9). The “Interaction between CAP37 and S100A8 (in words)” value in assay [9] is recorded as “specific, but low, interaction”. Also, the Kd in assay [10] came to 98 nM.

B3: recombinant human S100 calcium-binding protein A9 (S100A9), C-terminus 8-His tag (natural protein, UniProt P06702 1-114, looked up)
chain: MTCKMSQLERNIETIINTFHQYSVKLGHPDTLNQGEFKELVRKDLQNFLKKENKNEKVIEHIMEDLDTNADKQLSFEEFIMLMARLTWASHEKMHEGDEGPGHHHKPGLGEGTP
Regarding B3, the Kd in [11] came to 37.3 nM; in [12], 22.3 nM; in assay [13], 43.8 nM; in [14] it was 23.5 nM; in assay [16], 9.2 nM. In [15], the “binding at 10 nM S100A9 relative to its binding to CAP37” value was 2 fold.
